Assay outcomes as filed in PubChem BioAssay.
This is a sample that favours compounds with a hit; in the whole collection about 1.2% have one here.
procasp7 counter: counter-screen: procaspase-7 (human) activation. P55210. recombinant procaspase-7, Ac-DEVD-pNA absorbance 405 nm; D23A/D198A/D206A triple mutant, cannot self-cleave; scale: DMSO 0, 5 µM enzyme 100. activation, % at 8.5 µM. hit rate 0.093% among 330,000. AID 463210;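 active = percent activation above the screen-wide mean plus 3 SD, cut at about 25% in these data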
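Replicates: singlicate. Assay system: Procaspase-7 triple mutant (PC-7 D3A). Signal: 405 nm absorbance of p-nitroaniline. Times: 1 h preincubation, 2 h reaction. Buffer or medium: Zinc-free HEPES pH 7.4 with 300 mM NaCl, 0.01% Triton X-100. Also added: DEVD-pNA substrate. Benchmarks: DMSO wells as 0%, DMSO with 5 µM added PC-7 as 100%.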
pCIP destab: compounds decreasing mouse p/CIP protein stability; AID 1984; F442A p/CIP-EGFP cells, EGFP fluorescence, 16 h; hit rate 0.01% among 290,000; decrease of EGFP signal, % at 10 µM; Q05BA5;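 active = EGFP signal decrease of at least 30% at 10 µM or well 3 SD below plate mean, unless failing retest; inactive = the rest, including hits failing retest or dose response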
Rce1 inh: yeast Ras-converting enzyme inhibition; Q03530; yeast membranes, quenched prenylated peptide cleavage fluorescence; calls only; hit rate 0.27% among 290,000;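 active = fall in fluorescence gain of 50% or more versus controls, with final raw signal at or below 3038400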
Hep lipid drop: modulators of hepatic lipid droplet formation; AML12 mouse hepatocytes, oleate lipid droplets, BODIPY imaging; inhibition, % at 6.5 µM; hit rate 0.4% among 240,000; AID 1656;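 active = lipid droplet intensity inhibited by at least 50%, with more than 500 cells counted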
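Test system: AML12 hepatocytes (mouse); reagent: oleate loading, 100 µM; dosing: one dose, 6.5 µM compound; incubation: overnight exposure; signal: fluorescence imaging, 20x objective, two fields per well; read-out basis: % inhibition of corrected integrated BODIPY droplet signal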
FXN GAA850 act: activators of GAA850 frataxin (FXN) promoter. HEK293 lucGAA850 FXN promoter luciferase reporter, 24 h; percent of 10 µM SAHA response. activation, % at 6 µM. hit rate 0.56% among 360,000. AID 540364;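 active = activation above the average of all compounds screened plus 3 SD, cutoff fixed separately per campaign, cut at about 7.5% in these data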
procasp3 activ: activators of human procaspase-3; activation, % at 8.5 µM; recombinant procaspase-3 D3A, Ac-DEVD-pNA absorbance 405 nm; P42574; hit rate 0.11% among 330,000;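 active = activation above the mean of all tested compounds plus 3 SD, cut at about 21% in these data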
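material = Procaspase-3 D3A mutant | probe or stimulus = Ac-DEVD-pNA | compound = single dose, 8.5 µM nominal compound, 0.8% DMSO | timing = 1 h preincubation, 2 h reaction | measured by = 405 nm absorbance of p-nitroaniline, reads at 0 and 120 min | benchmarks = DMSO-only low control, 5 µM PC-3 D3A high control | repeats = singlicate, each compound tested once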
GAA30 counter: activates GAA30 frataxin promoter, counter-screen for GAA850 activators; hit rate 66% among 1,900; HEK293 lucGAA30 FXN promoter luciferase, 24 h; DMSO = 0%, 5 µM ipriflavone = 100%; activation, % at 6 µM; shares compounds with FXN GAA850 act;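 active = mean activation above the mean of solvent-only control wells plus 3 SD, cut at about 22% in these data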;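 also: counterscreen of GAA850 promoter hits where activity marks nonselective or luminescence artifacts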
GAA850 confirm: confirmation of GAA850 frataxin (FXN) promoter activators; activation, % at 6 µM; HEK293 lucGAA850 FXN promoter luciferase reporter, 24 h; 100% = activation by SAHA; hit rate 86% among 1,900; shares compounds with FXN GAA850 act;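 active = mean activation above a set limit taken from the primary screen, cut at about 8% in these data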
A number is an active result; . = inactive; / = not tested or not shown; + = active, no number.

SMILES	procasp7 counter	pCIP destab	Rce1 inh	Hep lipid drop	FXN GAA850 act	procasp3 activ	GAA30 counter	GAA850 confirm
Cc1cccc(N=CC=C2OC(C)(C)C(C)(C)O2)c1	.	.	.	.	.	.	/	/
COc1cccc(CNC(=O)CCNC(=O)C2CCN(S(=O)(=O)c3ccc(F)cc3)CC2)c1	.	.	.	.	.	.	/	/
CCN(CCCNC(=O)Cn1ncc2c([nH]c3ccc(C)cc32)c1=O)Cc1ccccc1	.	.	.	.	.	.	/	/
COc1ccccc1NC(=O)c1cnc(SCC(=O)NCC2CCCO2)n(C)c1=O (centres undefined)	.	/	.	/	9.5	.	.	24
NC(=O)CC1C(=O)N(c2ccccc2)C(=S)N1NC(=O)c1ccccc1 (centres undefined)	/	.	.	.	8.9	/	77	20
CC(C)CC(N)c1csc(NC(=O)c2cc(C(C)(C)C)nn2Cc2ccccc2)n1 (centres undefined)	/	/	/	/	.	/	/	/
CS(=O)(=O)c1ncc(Cl)c(C(=O)Nc2ccc(OC(F)F)cc2)n1	.	.	.	.	68	.	.	.
CCOC(=O)C(=O)N(C)c1c(CC)nc2c(OCc3ccc(OC(F)F)cc3)cccn12	/	/	/	/	.	/	/	/
COc1cc2nc(=S)n3[nH]c(CCn4nc(C)cc4C)nc3c2cc1OC	.	.	.	.	19	.	32	17
CCOC(=O)C1(C)CCCN1C(=O)c1ccc2ccccc2c1 (centres undefined)	/	/	/	/	.	/	/	/
Cc1cc(Cl)c2oc(C(=O)N(C)C3CCOC3)c(C)c2c1 (centres undefined)	.	.	.	.	9.8	.	98.0	37.5
COc1ccc(C(=O)CSC#N)cc1OC	.	.	.	.	12	.	.	32
CCn1c(SCC(=O)Nc2oc(-c3ccccc3)c(-c3ccccc3)c2C#N)nnc1-c1cc(OC)cc(OC)c1	.	.	.	.	13.0	.	.	.
COC(=O)[C@@]12CCCN1[C@H](c1ccc(-c3ccc(Cl)c(Cl)c3)cc1)[C@H]1C(=O)N(C)C(=O)[C@H]12	.	/	.	/	.	.	/	/
COc1ccc(-c2cc(C(F)(F)F)nc(S(=O)(=O)CCCC(=O)Nc3cc(C)on3)n2)cc1OC	/	.	.	.	10.3	/	57.9	82.6
CN(/N=C/c1cc(Cl)ccc1O)C1=NS(=O)(=O)c2ccccc21	.	.	.	.	.	.	/	/
Cc1nnc(SCc2cccc3ccccc23)s1	.	.	.	.	7.6	.	80	29
Cc1ccc(Cl)cc1NC(=O)C(Cc1ccccc1)N1C(=O)C2C3CCC(C3)C2C1=O (centres undefined)	.	.	.	.	15	.	.	9.4
CC(C)c1ccc(NC(=O)COC(=O)c2cc(=O)[nH]c3ccccc23)cc1	.	/	/	/	.	.	/	/
CC(=O)N1CN(S(=O)(=O)c2ccc(C)cc2)CC1C (centres undefined)	.	.	.	.	12	.	.	.
COC(=O)c1sccc1NC(=O)COc1ccccc1Cl	.	.	.	.	7.9	.	81	29
CC[C@@]1(C(=O)OC)N[C@H](CN(C)C(=O)Nc2ccc(C)cc2)[C@@H]2C(=O)N(Cc3ccccc3)C(=O)[C@@H]21	.	/	/	/	15	.	42	14
N#Cc1ccccc1Cn1c(=O)n(Cc2ccc(C(=O)NCc3ccco3)cc2)c(=O)c2sccc21	.	.	.	.	11.8	.	22.5	7.8
CC(Sc1nc(-c2ccccc2)c(-c2ccccc2)[nH]1)C(=O)NCC1CCCO1 (centres undefined)	/	/	/	/	.	/	/	/
CCc1cc2c(=O)oc(-c3ccc(Br)cc3)nc2s1	/	.	.	.	.	/	/	/
SMILES	procasp7 counter	pCIP destab	Rce1 inh	Hep lipid drop	FXN GAA850 act	procasp3 activ	GAA30 counter	GAA850 confirm
CCCNC(=O)c1cc(-c2ccco2)on1	.	.	.	.	22.0	.	127.5	57.4
CCOC(=O)c1cc(OCC)c2c(ccc3cc(OC)ccc32)n1	/	/	/	/	.	/	/	/
CCc1nnc(NS(=O)(=O)c2ccc(NC(=O)c3ccccc3)cc2)s1	.	.	.	.	.	.	/	/
COCc1cc(C)nc(SCC(=O)c2ccc(O)c(O)c2)c1C#N	.	.	.	.	10	.	40	18
Cc1cc2c(cc1S(=O)(=O)Nc1ccc(F)cc1)n(C)c(=O)c(=O)n2C	.	.	.	.	.	.	/	/
O=C(Nc1nnc(S(=O)(=O)N2CCN(c3ccc(F)cc3)CC2)s1)c1ccco1	.	.	.	.	.	.	/	/
Cc1nn2cc(-c3ccc(Cl)cc3)cnc2c1Cl	.	.	.	.	7.7	.	119	37
COc1ccc(/C=N/NC(=O)c2cccnc2)cc1CN1CCCc2ccccc21	.	.	.	.	.	.	/	/
Nc1ccc2cc3[nH]c4cc(N)ccc4c3nc2c1	/	/	/	/	12	/	.	.
CC(C)OP(=O)(c1ccc(N(C)C)cc1)C(Nc1ccccc1)c1ccccc1 (centres undefined)	.	.	.	.	8.0	.	.	13
NC(=O)C1=CC2C3C=CC2(O)C(=O)OC3O1 (centres undefined)	/	/	/	/	8.3	/	.	16
C=CCSc1nc(N)c(NC(=O)c2ccco2)c(=O)[nH]1	.	/	/	/	14	.	28	9.8
Cc1ccc(N=Nc2c(O)n(CN3CCOCC3)c3ccccc23)cc1	.	.	.	/	7.7	.	135	50
Cn1nc(C2CC2)cc1NC(=O)C1(C)CCN1C(=O)Cc1ccc(-c2ccccc2)cc1 (centres undefined)	/	/	/	/	.	/	/	/
COCCNc1nc(-c2ccccc2F)c2sc(-c3ccccc3)cc2n1	/	/	/	/	.	/	/	/
COc1cccc(NC(=O)N2CCCC2C(=O)Nc2cc(C)ccc2OC)c1 (centres undefined)	.	.	.	.	.	.	/	/
CC(C)c1ccc(OCC(=O)N2CCCCCC2)c(Br)c1	.	.	.	.	7.8	.	86.1	28.9
CCOC(=O)c1c(C)nc2c3ccccc3ccn12	.	.	.	.	8.1	.	118	44
Cc1nc(N2CCOCC2)c2c(C)c(C(=O)Nc3ccccc3Cl)sc2n1	.	.	.	.	.	.	/	/
